Results as given in ChEMBL document CHEMBL1138913, “Synthesis, structure analysis, and antitumor activity of 3,6-disubstituted-1,4-dihydro-1,2,4,5-tetrazine derivatives” (2006).

Key:
Type in all cases: functional
Bel-7402 [1] = experiment: Antiproliferative activity against human BEL-7402 cell line at 10 umol/L by SRB method
Method in brief: (§1)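 Growth inhibition of A-549 and BEL-7402 cells was measured in vitro by sulforhodamine B (SRB) staining. Compounds were tested across five tenfold concentrations from 10^-4 to 10^-8 mol/L, and each value is reported as the percent inhibition ratio of cell growth at that concentration.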

HL-60 [2] = experiment: Antiproliferative activity against human HL60 cell line at 100 umol/L by MTT method
Method in brief: (§2)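 P-388 and HL-60 cells were tested in vitro by MTT assay over five tenfold concentrations from 10^-4 to 10^-8 mol/L. Each value is the percent inhibition ratio of cancer cell growth at that concentration.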

HL-60 [3] = experiment: Antiproliferative activity against human HL60 cell line at 0.1 umol/L by MTT method; method in brief: as §2
HL-60 [4] = experiment: Antiproliferative activity against human HL60 cell line at 0.01 umol/L by MTT method; method in brief: as §2
A549 [5] = experiment: Antiproliferative activity against human A549 cell line at 1 umol/L by SRB method; method in brief: as §1
P388 [6] = experiment: Antiproliferative activity against mouse P388 cell line at 0.01 umol/L by MTT method; method in brief: as §2
P388 [7] = experiment: Antiproliferative activity against mouse P388 cell line at 100 umol/L by MTT method; method in brief: as §2
A549 [8] = experiment: Antiproliferative activity against human A549 cell line at 10 umol/L by SRB method; method in brief: as §1
P388 [9] = experiment: Antiproliferative activity against mouse P388 cell line at 0.1 umol/L by MTT method; method in brief: as §2
A549 [10] = experiment: Antiproliferative activity against human A549 cell line at 0.1 umol/L by SRB method; method in brief: as §1
HL-60 [11] = experiment: Antiproliferative activity against human HL60 cell line at 10 umol/L by MTT method; method in brief: as §2
P388 [12] = experiment: Antiproliferative activity against mouse P388 cell line at 10 umol/L by MTT method; method in brief: as §2
P388 [13] = experiment: Antiproliferative activity against mouse P388 cell line at 1 umol/L by MTT method; method in brief: as §2
Bel-7402 [14] = experiment: Antiproliferative activity against human BEL-7402 cell line at 0.1 umol/L by SRB method; method in brief: as §1
Bel-7402 [15] = experiment: Antiproliferative activity against human BEL-7402 cell line at 0.01 umol/L by SRB method; method in brief: as §1
Bel-7402 [16] = experiment: Antiproliferative activity against human BEL-7402 cell line at 100 umol/L by SRB method; method in brief: as §1
HL-60 [17] = experiment: Antiproliferative activity against human HL60 cell line at 1 umol/L by MTT method; method in brief: as §2
A549 [18] = experiment: Antiproliferative activity against human A549 cell line at 100 umol/L by SRB method; method in brief: as §1
A549 [19] = experiment: Antiproliferative activity against human A549 cell line at 0.01 umol/L by SRB method; method in brief: as §1
Bel-7402 [20] = experiment: Antiproliferative activity against human BEL-7402 cell line at 1 umol/L by SRB method; method in brief: as §1

SMILES | Activity (Bel-7402 [1]) [%] | Activity (HL-60 [2]) [%] | Activity (HL-60 [3]) [%] | Activity (HL-60 [4]) [%] | Activity (A549 [5]) [%] | Activity (P388 [6]) [%] | Activity (P388 [7]) [%] | Activity (A549 [8]) [%] | Activity (P388 [9]) [%] | Activity (A549 [10]) [%] | Activity (HL-60 [11]) [%] | Activity (P388 [12]) [%] | Activity (P388 [13]) [%] | Activity (Bel-7402 [14]) [%] | Activity (Bel-7402 [15]) [%] | Activity (Bel-7402 [16]) [%] | Activity (HL-60 [17]) [%] | Activity (A549 [18]) [%] | Activity (A549 [19]) [%] | Activity (Bel-7402 [20]) [%]
c1ccc(C2=NNC(c3ccccc3)=NN2)cc1 | 14.3 | 82.1 | 2.6 | 17.2 | 5.4 | 0 | 87.6 | 67.2 | 0 | 10.2 | 16.1 | 69 | 0 | 0 | 0 | 54 | 2.9 | 55.8 | 0 | 0
Clc1ccc(Cc2nnc(Cc3ccc(Cl)cc3)nn2)cc1 | 0 | 85.4 | 21.1 | 7.6 | 9.3 | 8.7 | 65.8 | 29.1 | 1.1 | 8.9 | 22.3 | 57.1 | 13.1 | 0 | 6 | 61.2 | 13.5 | 58.4 | 0 | 0
Cc1cccnc1-c1nnc(-c2ncccc2C)nn1 | 23.8 | 94.3 | 9.1 | 4.2 | 0 | 0 | 34.9 | 9.8 | 0 | 0 | 96.6 | 0 | 0 | 0 | 2.8 | 93 | 7 | 93.5 | 0 | 0
c1ccc(-c2nnc(-c3ccccc3)nn2)cc1 | 7.4 | 35.1 | 13.9 | 0 | 20.3 | 0 | 15.5 | 9.5 | 0 | 27.1 | 16.4 | 0 | 0 | 0 | 0 | 41.7 | 13.9 | 60.4 | 29.7 | 0
FC(F)(F)c1ccc(-c2nnc(-c3ccc(C(F)(F)F)cc3)nn2)cc1 | 12.6 | 43.7 | 1.4 | 0 | 33 | 0 | 40.2 | 44.4 | 0 | 19.5 | 7 | 2.5 | 0 | 0 | 0 | 21.3 | 5.8 | 51.5 | 9.7 | 0
Oc1ccc(Cl)cc1C1=NN=C(c2cc(Cl)ccc2O)NN1 | – | – | – | – | 0 | 0 | 89 | 80.3 | 0 | 0 | – | 0 | 0 | – | – | – | – | 65.3 | 0 | –
Clc1ccc(C2=NN=C(c3ccc(Cl)cc3)NN2)cc1 | – | – | – | – | 4.7 | 4.9 | 65.9 | 2 | 19.4 | 0 | – | 51 | 36 | – | – | – | – | 73.4 | 7.1 | –
Cc1cccnc1C1=NN=C(c2ncccc2C)NN1 | 8.3 | 96.3 | 2.6 | 17.2 | 0 | 0 | 0 | 3.6 | 0 | 0 | 13.6 | 0 | 0 | 0 | 0 | 94.9 | 2.9 | 2.6 | 0 | 0
Clc1ccc(-c2nnc(-c3ccc(Cl)cc3)nn2)cc1 | 0.1 | 66.7 | 4 | 0 | 29 | 0 | 0 | 35.1 | 0 | 19.4 | 12.2 | 0 | 0 | 0 | 3.4 | 27.4 | 0 | 52.3 | 16.1 | 0
Clc1ccc(CC2=NNC(Cc3ccc(Cl)cc3)=NN2)cc1 | – | – | – | – | 3 | 0 | 48.8 | 17.8 | 2.9 | 10.1 | – | 15.5 | 4.4 | – | – | – | – | 64.5 | 7.8 | –
FC(F)(F)c1ccc(C2=NN=C(c3ccc(C(F)(F)F)cc3)NN2)cc1 | – | – | – | – | 0 | 9.1 | 47.7 | 22 | 13.8 | 0 | – | 36.9 | 15.2 | – | – | – | – | 70.3 | 0 | –
Oc1ccc(Cl)cc1-c1nnc(-c2cc(Cl)ccc2O)nn1 | – | – | – | – | 16.4 | 82.8 | 92.5 | 62.3 | 88 | 0 | – | 90.7 | 91.2 | – | – | – | – | 7.6 | 0 | –
Clc1ccccc1-c1nnc(-c2ccccc2Cl)nn1 [CLOFENTEZINE] | – | – | – | – | 5.6 | 0 | 0 | 2.8 | 0 | 14.6 | – | 0 | 0 | – | – | – | – | 8.2 | 12.6 | –
